Test results from ChEMBL document CHEMBL1156264, “Synthesis and structure-activity relationships of dimeric peptide antagonists of the human immunoglobulin G-human neonatal Fc receptor (IgG-FcRn) interaction” (J Med Chem, 2010).
pIC50, pKd: −log10 of the molar value. Active and inactive are the calls of the source. No cut-off for these calls is given here. Numbered stars: 1 amine (or outer) side, 2 acyl side, 3 side chain; on linkers, the order of the positions; unused ones are H or OH. Bridge positions count the residues as written; N and C are the ends. Square brackets hold non-standard residues; d marks the D form. Peptide text beside a SMILES is read from it. I, II: the chains in the order shown. X3 = CN(CCCNC(=O)CCNC(=O)CCSCC(=O)[*:1])CCCNC(=O)CCNC(=O)CCSCC(=O)[*:2]; Phe(4-guanidino) = N=C(N)Nc1ccc(C[C@H](N)C(=O)O)cc1; X1 = O=C(C(=O)[*:2])[C@H](Cc1ccc(O)cc1)N[*:1]; NHCH2CH2N(Me)CH2CO = CN(CCN[*:1])CC(=O)[*:2]; NMeL = CN[C@@H](CC(C)C)C(=O)O; Pen = CC(C)(S)[C@H](N)C(=O)O; Suc = O=C(CCC(=O)[*:2])[*:1]; X4 = O=C(CSCC(=O)[*:2])[*:1]; Sar = CNCC(=O)O

Tests used:
[1] = target: T1, IgG receptor FcRn large subunit p51 (Homo sapiens, UniProt P55899); assay: Ratio of QRF-Asp-TGHFGGLYP-Lys-NGP IC50 to compound IC50 for soluble human FcRn
[2] = target: T1, IgG receptor FcRn large subunit p51; assay: Inhibition of IgG binding to soluble human FcRn after 2 hrs by competition ELISA
[3] = target: T1, IgG receptor FcRn large subunit p51; assay: Ratio of RFCTGHFGGLYPC IC50 to compound IC50 for soluble human FcRn
[4] = tested on: Mus musculus; assay: Increase in human IgG catabolism in endogenous FcRn/beta2m gene knockout TG32B transgenic mouse harboring human FcRn at 5 mg/kg, iv QD for 4 consecutive days measured after 24 hrs by ELISA; format: functional, organism-based; design: dose 5 mg/kg
Method in brief: (§1)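 TG32B mice (muFcRn−/−, muβ2m−/−, huFcRn+/+, huβ2m+/+), 4 per group, got 500 mg/kg hIgG (pooled subtypes) iv at 0 h. Peptide or vehicle (20 mM sodium acetate, pH 5) was given iv at 24, 48, 72 and 96 h. Blood was taken before each injection and at 30, 120 and 168 h. Serum hIgG was measured by ELISA: goat anti-hIgG(Fab) capture, goat anti-hIgG(Fc)-HRP detection.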

[5] = target: T1, IgG receptor FcRn large subunit p51; assay: Binding affinity to soluble human FcRn at pH 6 by surface plasmon resonance assay
Method in brief: (§2)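 shFcRn was amine-coupled to a CM5 dextran chip, and peptide dilutions were run at pH 6 or pH 7.4 on a Biacore 3000 or T100. The equilibrium response was plotted against concentration and fitted to a steady-state affinity model to give Kd.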

[6] = target: T1, IgG receptor FcRn large subunit p51; assay: Binding affinity to soluble human FcRn at pH 7.4 by surface plasmon resonance assay; method in brief: as §2
[7] = target: T1, IgG receptor FcRn large subunit p51; assay: Ratio of RF-Pen-TGHFG-Sar-NMeLeu-YPC IC50 to compound IC50 for soluble human FcRn
[8] = tested on: Mus musculus; assay: Increase in human IgG catabolism in endogenous FcRn/beta2m gene knockout TG32B transgenic mouse harboring human FcRn at 2.5 mg/kg, iv QD for 4 consecutive days measured after 24 hrs by ELISA; format: functional, organism-based; design: dose 2.5 mg/kg; method in brief: as §1
[9] = tested on: Mus musculus; assay: Increase in human IgG catabolism in iv dosed endogenous FcRn/beta2m gene knockout TG32B transgenic mouse harboring human FcRn administered QD for 4 consecutive days measured after 24 hrs by ELISA; format: functional, organism-based; method in brief: as §1
[10] = tested on: Mus musculus; assay: Increase in human IgG catabolism in endogenous FcRn/beta2m gene knockout TG32B transgenic mouse harboring human FcRn at 1 mg/kg, iv QD for 4 consecutive days measured after 24 hrs by ELISA; format: functional, organism-based; design: dose 1 mg/kg; method in brief: as §1

T1 sequence (P55899 whole entry): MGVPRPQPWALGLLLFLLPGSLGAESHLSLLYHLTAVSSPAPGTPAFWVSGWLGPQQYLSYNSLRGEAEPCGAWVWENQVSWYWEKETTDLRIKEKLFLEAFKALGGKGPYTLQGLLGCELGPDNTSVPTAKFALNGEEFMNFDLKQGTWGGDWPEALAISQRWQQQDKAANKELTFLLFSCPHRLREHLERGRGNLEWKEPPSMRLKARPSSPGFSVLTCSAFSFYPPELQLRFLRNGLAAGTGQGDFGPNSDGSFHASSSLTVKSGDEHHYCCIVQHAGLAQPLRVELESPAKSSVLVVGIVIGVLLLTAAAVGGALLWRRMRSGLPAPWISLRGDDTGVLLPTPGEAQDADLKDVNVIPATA

Row | SMILES | Ratio IC50 [1] | pIC50 [2] | pKd [5] | pKd [6] | further results
1 | CC(C)C[C@H]1C(=O)N[C@@H](Cc2ccc(O)cc2)C(=O)C(=O)N2CCC[C@H]2C(=O)N[C@H](C(=O)N[C@@H](CC(N)=O)C(=O)NCC(=O)N2CCC[C@H]2C(N)=O)CCCCNC(=O)C[C@H](NC(=O)[C@H](Cc2ccccc2)NC(=O)CSCCC(=O)NCCCN(CCCNC(=O)CCSCC(=O)N[C@@H](CCC(N)=O)C(=O)N[C@@H](CCCNC(=N)N)C(=O)N[C@@H](Cc2ccccc2)C(=O)N[C@H]2CC(=O)NCCCC[C@@H](C(=O)N[C@@H](CC(N)=O)C(=O)NCC(=O)N3CCC[C@H]3C(N)=O)NC(=O)[C@@H]3CCCN3C(=O)C(=O)[C@H](Cc3ccc(O)cc3)NC(=O)[C@H](CC(C)C)N(C)C(=O)CN(C)C(=O)CNC(=O)[C@H](Cc3ccccc3)NC(=O)[C@H](Cc3c[nH]cn3)NC(=O)CNC(=O)[C@H]([C@@H](C)O)NC2=O)CC(=O)NCC(=O)O)C(=O)N[C@@H]([C@@H](C)O)C(=O)NCC(=O)N[C@@H](Cc2c[nH]cn2)C(=O)N[C@@H](Cc2ccccc2)C(=O)NCC(=O)N(C)CC(=O)N1C | 37 | 6.22 |  |  | 
2 | CC(C)C[C@@H]1NC(=O)CNC(=O)CNC(=O)[C@H](Cc2ccccc2)NC(=O)[C@H](Cc2c[nH]cn2)NC(=O)CNC(=O)[C@H]([C@@H](C)O)NC(=O)[C@@H](NC(=O)[C@H](Cc2ccccc2)NC(=O)[C@H](CCCNC(=N)N)NC(=O)CCC(=O)NCCN(C)CC(=O)N[C@@H](CCCNC(=N)N)C(=O)N[C@@H](Cc2ccccc2)C(=O)N[C@H]2CSSC[C@@H](C(N)=O)NC(=O)[C@@H]3CCCN3C(=O)C(=O)[C@H](Cc3ccc(O)cc3)NC(=O)[C@H](CC(C)C)NC(=O)CNC(=O)CNC(=O)[C@H](Cc3ccccc3)NC(=O)[C@H](Cc3c[nH]cn3)NC(=O)CNC(=O)[C@H]([C@@H](C)O)NC2=O)CSSC[C@@H](C(N)=O)NC(=O)[C@@H]2CCCN2C(=O)C(=O)[C@H](Cc2ccc(O)cc2)NC1=O |  |  |  |  | Ratio IC50 [3]: 12
3 | CC(C)C[C@H]1C(=O)N[C@@H](Cc2ccc(O)cc2)C(=O)C(=O)N2CCC[C@H]2C(=O)N[C@H](C(N)=O)CSSC(C)(C)[C@H](NC(=O)[C@H](Cc2ccccc2)NC(=O)[C@H](CCCNC(=N)N)NC(=O)CCC(=O)N[C@@H](CCCNC(=N)N)C(=O)N[C@@H](Cc2ccccc2)C(=O)N[C@@H]2C(=O)N[C@@H]([C@@H](C)O)C(=O)NCC(=O)N[C@@H](Cc3c[nH]cn3)C(=O)N[C@@H](Cc3ccccc3)C(=O)NCC(=O)N(C)CC(=O)N(C)[C@@H](CC(C)C)C(=O)N[C@@H](Cc3ccc(O)cc3)C(=O)C(=O)N3CCC[C@H]3C(=O)N[C@H](C(N)=O)CSSC2(C)C)C(=O)N[C@@H]([C@@H](C)O)C(=O)NCC(=O)N[C@@H](Cc2c[nH]cn2)C(=O)N[C@@H](Cc2ccccc2)C(=O)NCC(=O)N(C)CC(=O)N1C |  |  |  |  | Ratio IC50 [7]: 220; Activity [8]: Active; Activity [9]: Active; Activity [10]: Active; Activity [4]: Active
4 | CC(=O)N[C@@H](CCCNC(=N)N)C(=O)N[C@@H](Cc1ccccc1)C(=O)N[C@H]1CC(=O)NCCCC[C@@H](C(N)=O)NC(=O)[C@@H]2CCCN2C(=O)C(=O)[C@H](Cc2ccc(O)cc2)NC(=O)[C@H](CC(C)C)N(C)C(=O)CN(C)C(=O)CNC(=O)[C@@H](Cc2ccccc2)NC(=O)[C@H](Cc2c[nH]cn2)NC(=O)CNC(=O)[C@H]([C@@H](C)O)NC1=O |  | 5.72 | 6.85 | 6.03 | 
5 | CC(=O)N[C@@H](CCCNC(=N)N)C(=O)N[C@@H](Cc1ccccc1)C(=O)N[C@@H]1C(=O)N[C@@H]([C@@H](C)O)C(=O)NCC(=O)N[C@@H](Cc2ccc(NC(=N)N)cc2)C(=O)NCC(=O)N(C)CC(=O)N(C)[C@@H](CC(C)C)C(=O)N[C@@H](Cc2ccc(O)cc2)C(=O)C(=O)N2CCC[C@H]2C(=O)N[C@H](C(N)=O)CSSC1(C)C (Ac-RF[Pen]TG[Phe(4-guanidino)]G[Sar][NMeL][X1]PC-NH2; disulfide 3-12) |  | 6.00 | 7.21 | 7.13 | 
6 | CC(C)C[C@H]1C(=O)N[C@@H](Cc2ccc(O)cc2)C(=O)C(=O)N2CCC[C@H]2C(=O)N[C@H](C(=O)N[C@@H](CC(N)=O)C(=O)NCC(=O)N2CCC[C@H]2C(N)=O)CCCCNC(=O)C[C@H](NC(=O)[C@H](Cc2ccccc2)NC(=O)CSCCC(=O)NCCC(=O)NCCCN(C)CCCNC(=O)CCNC(=O)CCSCC(=O)N[C@@H](CCC(N)=O)C(=O)N[C@@H](CCCNC(=N)N)C(=O)N[C@@H](Cc2ccccc2)C(=O)N[C@H]2CC(=O)NCCCC[C@@H](C(=O)N[C@@H](CC(N)=O)C(=O)NCC(=O)N3CCC[C@H]3C(N)=O)NC(=O)[C@@H]3CCCN3C(=O)C(=O)[C@H](Cc3ccc(O)cc3)NC(=O)[C@H](CC(C)C)N(C)C(=O)CN(C)C(=O)CNC(=O)[C@H](Cc3ccccc3)NC(=O)[C@H](Cc3c[nH]cn3)NC(=O)CNC(=O)[C@H]([C@@H](C)O)NC2=O)C(=O)N[C@@H]([C@@H](C)O)C(=O)NCC(=O)N[C@@H](Cc2c[nH]cn2)C(=O)N[C@@H](Cc2ccccc2)C(=O)NCC(=O)N(C)CC(=O)N1C (I: QRFDTGHFG[Sar][NMeL][X1]PKNGP-NH2 / II: FDTGHFG[Sar][NMeL][X1]PKNGP-NH2; lactam I:4-I:14, II:2-II:12; linker I:N-II:N via X3) | 9.2 |  |  |  | 

The remaining molecules from weak to strong by pIC50 [2], led by results:

Row | Ratio IC50 [1] | pIC50 [2] | pKd [5] | pKd [6] | SMILES | further results
7 | 38 | 6.24 |  |  | CC(C)C[C@H]1C(=O)N[C@@H](Cc2ccc(O)cc2)C(=O)C(=O)N2CCC[C@H]2C(=O)N[C@H](C(=O)N[C@@H](CC(N)=O)C(=O)NCC(=O)N2CCC[C@H]2C(N)=O)CCCCNC(=O)C[C@H](NC(=O)[C@H](Cc2ccccc2)NC(=O)CSCC(=O)N[C@@H](CCC(N)=O)C(=O)N[C@@H](CCCNC(=N)N)C(=O)N[C@@H](Cc2ccccc2)C(=O)N[C@H]2CC(=O)NCCCC[C@@H](C(=O)N[C@@H](CC(N)=O)C(=O)NCC(=O)N3CCC[C@H]3C(N)=O)NC(=O)[C@@H]3CCCN3C(=O)C(=O)[C@H](Cc3ccc(O)cc3)NC(=O)[C@H](CC(C)C)N(C)C(=O)CN(C)C(=O)CNC(=O)[C@H](Cc3ccccc3)NC(=O)[C@H](Cc3c[nH]cn3)NC(=O)CNC(=O)[C@H]([C@@H](C)O)NC2=O)C(=O)N[C@@H]([C@@H](C)O)C(=O)NCC(=O)N[C@@H](Cc2c[nH]cn2)C(=O)N[C@@H](Cc2ccccc2)C(=O)NCC(=O)N(C)CC(=O)N1C (I: QRFDTGHFG[Sar][NMeL][X1]PKNGP-NH2 / II: FDTGHFG[Sar][NMeL][X1]PKNGP-NH2; lactam I:4-I:14, II:2-II:12; linker I:N-II:N via X4) | 
8 |  | 6.37 | 7.37 | 6.59 | CC(=O)N[C@@H](CCCNC(=N)N)C(=O)N[C@@H](Cc1ccccc1)C(=O)N[C@@H]1C(=O)N[C@@H]([C@@H](C)O)C(=O)NCC(=O)N[C@@H](Cc2cnc[nH]2)C(=O)N[C@@H](Cc2ccccc2)C(=O)N[C@H]2CCCN(CC(=O)N(C)[C@@H](CC(C)C)C(=O)N[C@@H](Cc3ccc(O)cc3)C(=O)C(=O)N3CCC[C@H]3C(=O)N[C@H](C(N)=O)CSSC1(C)C)C2=O | 
9 |  | 7.30 |  |  | CC(C)C[C@H]1C(=O)N[C@@H](Cc2ccc(O)cc2)C(=O)C(=O)N2CCC[C@H]2C(=O)N[C@H](C(N)=O)CCCCNC(=O)C[C@H](NC(=O)[C@H](Cc2ccccc2)NC(=O)[C@H](CCCNC(=N)N)NC(=O)CCC(=O)NCCN(C)CC(=O)N[C@@H](CCCNC(=N)N)C(=O)N[C@@H](Cc2ccccc2)C(=O)N[C@H]2CC(=O)NCCCC[C@@H](C(N)=O)NC(=O)[C@@H]3CCCN3C(=O)C(=O)[C@H](Cc3ccc(O)cc3)NC(=O)[C@H](CC(C)C)N(C)C(=O)CN(C)C(=O)CNC(=O)[C@H](Cc3ccccc3)NC(=O)[C@H](Cc3c[nH]cn3)NC(=O)CNC(=O)[C@H]([C@@H](C)O)NC2=O)C(=O)N[C@@H]([C@@H](C)O)C(=O)NCC(=O)N[C@@H](Cc2c[nH]cn2)C(=O)N[C@@H](Cc2ccccc2)C(=O)NCC(=O)N(C)CC(=O)N1C (I: [NHCH2CH2N(Me)CH2CO]RFDTGHFG[Sar][NMeL][X1]PK-NH2 / II: RFDTGHFG[Sar][NMeL][X1]PK-NH2; lactam I:4-I:14, II:3-II:13; linker I:N-II:N via Suc) | Activity [4]: Active
10 |  | 8.59 |  |  | CC(C)C[C@H]1C(=O)N[C@@H](Cc2ccc(O)cc2)C(=O)C(=O)N2CCC[C@H]2C(=O)N[C@H](C(N)=O)CSSC(C)(C)[C@H](NC(=O)[C@H](Cc2ccccc2)NC(=O)[C@H](CCCNC(=N)N)NC(=O)CN(C)CCNC(=O)CCC(=O)N[C@@H](CCCNC(=N)N)C(=O)N[C@@H](Cc2ccccc2)C(=O)N[C@@H]2C(=O)N[C@@H]([C@@H](C)O)C(=O)NCC(=O)N[C@@H](Cc3c[nH]cn3)C(=O)N[C@@H](Cc3ccccc3)C(=O)NCC(=O)N(C)CC(=O)N(C)[C@@H](CC(C)C)C(=O)N[C@H](Cc3ccc(O)cc3)C(=O)C(=O)N3CCC[C@H]3C(=O)N[C@H](C(N)=O)CSSC2(C)C)C(=O)N[C@@H]([C@@H](C)O)C(=O)NCC(=O)N[C@@H](Cc2c[nH]cn2)C(=O)N[C@@H](Cc2ccccc2)C(=O)NCC(=O)N(C)CC(=O)N1C | Ratio IC50 [7]: 200; Activity [8]: Active
